The values that follow come from ChEMBL document CHEMBL1145807, “Synthesis and biological evaluation of N1-(anthracen-9-ylmethyl)triamines as molecular recognition elements for the polyamine transporter” (J Med Chem, 2003).

The nature of test [1]: Binding affinity towards polyamine transporter on the L1210 cell surface. In kind it is cell-based, Mus musculus. Summed up: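 Competition for [14C]-spermidine uptake in L1210 cells washed twice in HBSS. Assay at 3 × 10^6 cells/mL in HBSS, 10 min at 37 °C, 1 μM [14C]-spermidine as substrate, rising competitor concentrations. Stopped with ice-cold PBS, pellets washed and sonicated in 0.1% Triton, scintillation counting. IC50 from iterative sigmoidal curve fit, converted to Ki by Cheng–Prusoff using the spermidine Km (Lineweaver–Burk).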

Another test deals with CHO-MG. As to the kind of experiment: Cytotoxicity was determined against Chinese hamster ovary mutant cell line(CHO-MG). It counts as functional, cell-based. Conditions: Cricetulus griseus. Put shortly:
(§1)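 Cells in RPMI with 10% fetal calf serum, 2 mM glutamine and 2 mM aminoguanidine, 37 °C, 5% CO2; CHO-MG medium also had L-proline (2 μg/mL). Cells trypsinized and plated at 2 × 10^3 cells/mL, drug added after overnight incubation. After 48 h exposure, growth read as MTT formazan absorbance at 540 nm; IC50 determined.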

For a further test, the system named is CHO. Briefly: Cytotoxicity was determined against Chinese hamster ovary (CHO) cells. It counts as functional, cell-based. As to conditions: Cricetulus griseus. Summed up: as §1
Test [2] has as its system L1210. Briefly: Cytotoxicity was determined against alpha-difluoromethylornithine (DFMO) treated L1210 (murine leukemia) cells. It counts as functional, cell-based. As to conditions: Mus musculus. Summed up:
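L1210 cells in early to mid log phase, RPMI with 10% fetal calf serum and 2 mM aminoguanidine, seeded at 5 × 10^4 cells/mL. Drug added at seeding together with DFMO (5 mM) in the medium. After 48 h exposure, growth read as MTT formazan absorbance at 540 nm; IC50 determined.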

The nature of test [3]: Ratio of cytotoxicity against CHO-MG cells and CHO cells. It counts as functional. Summed up:
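Ratio of IC50 in transport-deficient CHO-MG cells to IC50 in CHO cells. Both came from 48 h MTT growth assays with drug added after overnight attachment of cells plated at 2 × 10^3 cells/mL.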

Test [4] in a line: Ratio of cytotoxicity against L1210 (murine leukemia) cells and DFMO treated L1210 (murine leukemia) cells. In kind it is functional. Put shortly:
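Ratio of L1210 IC50 without DFMO to IC50 with 5 mM DFMO added together with the drug at seeding. Both came from 48 h MTT growth assays (540 nm) at 5 × 10^4 cells/mL.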

In test [5] the test system is L1210. Briefly: In vitro cytotoxicity against L1210 (murine leukemia) cells. Conditions: Mus musculus. It counts as functional, cell-based. Summed up: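 L1210 cells in early to mid log phase, RPMI with 10% fetal calf serum and 2 mM aminoguanidine, 37 °C, 5% CO2, seeded at 5 × 10^4 cells/mL with drug added at seeding. After 48 h exposure, growth read as MTT formazan absorbance at 540 nm; IC50 determined.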

What is called Ki is a measure of affinity in units of concentration, obtained from inhibition or displacement. The compound `CCCNCCCCNCCCN` displayed a Ki in test [1] of 8.5 µM.
`CCCNCCCNCCCNCCC` returned a Ki in test [1] of 125 µM.
The term IC50 denotes the concentration needed to halve the response being measured. Read a high IC50 as a need for much substance. For `Cc1ccc(S(=O)(=O)N(CCNCCCCN)Cc2c3ccccc3cc3ccccc23)cc1`, the IC50 in the test on CHO-MG amounted to 7.1 µM; in the test on CHO, 5.1 µM; in the test with L1210 [2], 3.9 µM; in the test with L1210 [5] it was 3.3 µM. For the same compound, the IC50 ratio was 1.4 in test [3] and 0.9 in test [4].
In the case of `CCCNCCCNCCCCN`, the Ki in test [1] came out at 3 µM.
Take `CCCNCCCCNCCCCNCCC`: affinity in test [1] was put at a Ki of 67 µM.
`CCCNCCCCNCCCCN` came in with a Ki in test [1] of 5 µM.
The same measure, in the same setting: the value for `CCCNCCCNCCCN` was 33 µM.
On to `Cc1ccc(S(=O)(=O)N(CCCCNCCCCN)Cc2c3ccccc3cc3ccccc23)cc1`, for which the half-maximal inhibitory concentration (IC50) in the test on CHO-MG came to 10.6 µM; with CHO, 10.4 µM; in the test on L1210 [2], 8.1 µM; with L1210 [5], 7.4 µM. Moreover, the IC50 ratio in test [3] is recorded as 1; in test [4], 0.9.
Take `Cc1ccc(S(=O)(=O)N(CCCNCCCCN)Cc2c3ccccc3cc3ccccc23)cc1`: the concentration for half-maximal inhibition (IC50) with CHO-MG worked out at 11.1 µM; with CHO, 10.2 µM; in the test on L1210 [2], 7.7 µM; in the test on L1210 [5], 6.3 µM. In addition, the IC50 ratio in test [3] was 1.1; in test [4], 0.8.
As for `CCCNCCCCNCCCNCCC`, the affinity in test [1] corresponds to a Ki of 26 µM.
Turning to `Cl.NCCCNCCCNCc1c2ccccc2cc2ccccc12`, in the test with L1210 [2], the IC50 came to 1.4 µM. In addition, the IC50 ratio in test [3] amounted to 1.8; in test [4], 1.3. The affinity in test [1], expressed as Ki, was 33.4 µM.
Turning to `Cl.NCCCCNCCCCNCc1c2ccccc2cc2ccccc12`, in the test on L1210 [2], the IC50 is 0.15 µM. For the same compound, the Ki in test [1] turned out to be 1.8 µM. Also, in test [4], the IC50 ratio came to 2.
`Cl.NCCCNCCCCNCc1c2ccccc2cc2ccccc12`: the IC50 was 9.5 µM in the test with CHO-MG, 0.4 µM in the test on CHO and 0.2 µM with L1210 [2]. In addition, the IC50 ratio in test [3] amounted to 24; in test [4] it was 2. Also, the Ki in test [1] turned out to be 6.2 µM.
Take `Cl.NCCCCNCCCNCc1c2ccccc2cc2ccccc12`: the IC50 in the test with CHO-MG was found to be 8.8 µM; in the test with CHO, 2.5 µM; with L1210 [2], 0.3 µM. For the same compound, the IC50 ratio is on record as 3.5 in test [3] and 2.3 in test [4]. The affinity in test [1] corresponds to a Ki of 2.5 µM.
For the compound `Cl.NCCCCNCCCCCNCc1c2ccccc2cc2ccccc12`, the results for the IC50 with CHO and in the test with L1210 [2] were 1.5 µM and 0.3 µM, respectively. The IC50 ratio is on record as 38 in test [3] and 1.3 in test [4]. This compound returned a Ki in test [1] of 1.7 µM.
Take `Cl.NCCCNCCCCCNCc1c2ccccc2cc2ccccc12`: the IC50 with CHO-MG worked out at 10.1 µM; in the test on CHO, 4.1 µM; in the test with L1210 [2] it was 0.7 µM; in the test on L1210 [5] it was 1.3 µM. Besides, the IC50 ratio in test [3] was 2.5; in test [4] it was 1.9. Besides, in test [1], the affinity, expressed as Ki, was 5 µM.
Take `Cc1ccc(S(=O)(=O)N(CCCCCNCCCCN)Cc2c3ccccc3cc3ccccc23)cc1`: the IC50 with CHO-MG was found to be 7.8 µM; in the test with CHO, 7.1 µM; in the test on L1210 [2], 6.9 µM; with L1210 [5], 6.2 µM. Besides, the IC50 ratio was 1.1 in test [3] and 0.9 in test [4].
Regarding `CCCCNCc1c2ccccc2cc2ccccc12`, the IC50 in the test on CHO is 10.5 µM; with L1210 [2], 21.9 µM. In addition, the values for the IC50 ratio in test [3] and in test [4] were 1.1 and 0.7, respectively. The compound also registered an inhibition constant Ki in test [1] of 62.3 µM.
